In brackets after ≈: the same amount, converted by molar mass.
Columns and labels:
P388 [1] = assay: Concentration required for 50% inhibition of incorporation of labeled uridine by P388 cells for the synthesis of RNA (in vitro); e indicates values are high and variable; format: functional, cell-based; details: Mus musculus
Calf thymus DNA [2] = assay: Apparent number of binding sites per base pairs in DNA; Not measurable; format: nucleic-acid assay; details: Bos taurus
Summary of the method: (§1)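 Calf thymus DNA; spectral titration; binding isotherms in 0.01 M phosphate buffer, pH 7.0, 20 °C; Kapp (per base pair) and Bapp (drug binding sites per base pair) taken from Scatchard plot.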

P388 [3] = assay: Concentration required for 50% inhibition of incorporation of labeled thymidine by p388 cells for synthesis of DNA (in vitro); e indicates values are high and variable; format: functional, cell-based; details: Mus musculus
Calf thymus DNA [4] = assay: Apparent binding constant against calf thymus DNA-drug complex; Not measurable; format: nucleic-acid assay; details: Bos taurus; summary of the method: as §1
P388 [5] = assay: Optimal dose for antitumor activity was measured in P388 cells of CDF1 male mice in vivo; Highest dose tested; format: functional, Mus musculus
Summary of the method: (§2)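 CDF1 male mice, groups of seven, given 10^6 P388 cells ip on day 0; drug ip in 5% DMSO–saline on days 1, 5 and 9; controls received vehicle; range of doses tested, optimal nontoxic dose listed; median survival time; %ILS = (treated − control)/control × 100; average of two or more experiments.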

P388 [6] = assay: Median survival time of the P388 cells implanted CDF1 male mice in vivo; format: functional, Mus musculus; summary of the method: as §2
P388 [7] = assay: Percent of increased life span of P388 cells implanted CDF1 male mice; format: functional, Mus musculus; summary of the method: as §2
CCRF-CEM = assay: In vitro antitumor activity against human lymphoblastic leukemia cells.; format: functional; details: for IC50: read-out: ID50 (the source's name)
Summary of the method: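 Human lymphoblastic leukemia CCRF-CEM cells grown in suspension culture; growth inhibition in vitro; ID50 (ng/mL) reported as the 50% inhibitory dose.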

P388 [8] = assay: Concentration required for 50% inhibition of incorporation of labeled uridine by P388 cells for the synthesis of RNA (in vitro); format: functional; details: Mus musculus, read-out: ED50 (the source's name)
P388 [9] = assay: Concentration required for 50% inhibition of incorporation of labeled thymidine by p388 cells for synthesis of DNA (in vitro); format: functional; details: Mus musculus, read-out: ED50 (the source's name)
P388 [10] = assay: Concentration required for 50% inhibition of incorporation of labeled thymidine by p388 cells for synthesis of DNA (in vitro); Not determined because of lack of DNA binding; format: functional, cell-based; details: Mus musculus
P388 [11] = assay: Concentration required for 50% inhibition of incorporation of labeled uridine by P388 cells for the synthesis of RNA (in vitro); Not determined because of lack of DNA binding; format: functional, cell-based; details: Mus musculus
P388 [12] = assay: Optimal dose for antitumor activity was measured in P388 cells of CDF1 male mice in vivo; format: functional; details: Mus musculus; summary of the method: as §2
Calf thymus DNA [13] = assay: Apparent binding constant calf thymus DNA-drug complex; format: nucleic-acid assay; details: Bos taurus; summary of the method: as §1

SMILES	ED50 (P388 [1])	Bapp (Calf thymus DNA [2])	ED50 (P388 [3])	K app (Calf thymus DNA [4])	Highest dose tested (P388 [5])	MST (P388 [6])	ILS (P388 [7])	IC50 (CCRF-CEM)	further results
CCCCCCOc1cc(C(=O)N[C@@H]2C(=O)N[C@H](C(C)C)C(=O)N3CCC[C@@H]3C(=O)N(C)CC(=O)N(C)[C@@H](C(C)C)C(=O)O[C@@H]2C)c2nc3c(C(=O)N[C@H]4C(=O)N[C@@H](C(C)C)C(=O)N5CCC[C@H]5C(=O)N(C)CC(=O)N(C)[C@H](C(C)C)C(=O)O[C@H]4C)c(N)c(=O)c(C)c-3oc2c1C	High and variable values	Not measurable	High and variable values	Not measurable					
CCCCCCCOc1cc(C(=O)N[C@@H]2C(=O)N[C@H](C(C)C)C(=O)N3CCC[C@H]3C(=O)N(C)CC(=O)N(C)[C@@H](C(C)C)C(=O)O[C@@H]2C)c2nc3c(C(=O)N[C@@H]4C(=O)N[C@H](C(C)C)C(=O)N5CCC[C@H]5C(=O)N(C)CC(=O)N(C)[C@@H](C(C)C)C(=O)O[C@@H]4C)c(N)c(=O)c(C)c-3oc2c1C					0.9 mg/kg	13 days	24%	3 mg/L (≈ 2.19 µM)	
Cc1c2oc3c(C)ccc(C(=O)N[C@@H]4C(=O)N[C@H](C(C)C)C(=O)N5CCC[C@H]5C(=O)N(C)CC(=O)N(C)[C@@H](C(C)C)C(=O)O[C@@H]4C)c3nc-2c(C(=O)N[C@@H]2C(=O)N[C@H](C(C)C)C(=O)N3CCC[C@H]3C(=O)N(C)CC(=O)N(C)[C@@H](C(C)C)C(=O)O[C@@H]2C)c(NCCCCN)c1=O					1.8 mg/kg	23 days	109%	0.6 mg/L (≈ 0.452 µM)	EC50 (P388 [8]): 0.346 µM; EC50 (P388 [9]): 3.3 µM
CCCCCCNc1c(C(=O)N[C@H]2C(=O)N[C@@H](C(C)C)C(=O)N3CCC[C@H]3C(=O)N(C)CC(=O)N(C)[C@H](C(C)C)C(=O)O[C@H]2C)c2nc3c(C(=O)N[C@@H]4C(=O)N[C@H](C(C)C)C(=O)N5CCC[C@@H]5C(=O)N(C)CC(=O)N(C)[C@@H](C(C)C)C(=O)O[C@@H]4C)ccc(C)c3oc-2c(C)c1=O									ED50 (P388 [10]): Not measurable; ED50 (P388 [11]): Not measurable
CCCCCCNc1c(C(=O)N[C@@H]2C(=O)N[C@H](C(C)C)C(=O)N3CCC[C@H]3C(=O)N(C)CC(=O)N(C)[C@@H](C(C)C)C(=O)O[C@@H]2C)c2nc3c(C(=O)N[C@@H]4C(=O)N[C@H](C(C)C)C(=O)N5CCC[C@H]5C(=O)N(C)CC(=O)N(C)[C@@H](C(C)C)C(=O)O[C@@H]4C)ccc(C)c3oc-2c(C)c1=O					1.2 mg/kg	11 days	0%	3 mg/L (≈ 2.24 µM)	
Cc1c2oc3c(C)c(OC(=O)Cc4ccc(Cl)c(Cl)c4)cc(C(=O)N[C@@H]4C(=O)N[C@H](C(C)C)C(=O)N5CCC[C@@H]5C(=O)N(C)CC(=O)N(C)[C@@H](C(C)C)C(=O)O[C@@H]4C)c3nc-2c(C(=O)N[C@H]2C(=O)N[C@@H](C(C)C)C(=O)N3CCC[C@H]3C(=O)N(C)CC(=O)N(C)[C@H](C(C)C)C(=O)O[C@H]2C)c(N)c1=O	High and variable values	Not measurable	High and variable values	Not measurable					MST (P388 [6]; Mus musculus): 21 days; ILS (P388 [7]; Mus musculus): 100%; ID50 (CCRF-CEM): 0.65 mg/L (≈ 0.446 µM); Optimal dose (P388 [12]): 0.5 mg/kg
CCCCCNc1c(C(=O)N[C@@H]2C(=O)N[C@H](C(C)C)C(=O)N3CCC[C@H]3C(=O)N(C)CC(=O)N(C)[C@@H](C(C)C)C(=O)O[C@@H]2C)c2nc3c(C(=O)N[C@@H]4C(=O)N[C@H](C(C)C)C(=O)N5CCC[C@H]5C(=O)N(C)CC(=O)N(C)[C@@H](C(C)C)C(=O)O[C@@H]4C)ccc(C)c3oc-2c(C)c1=O					1.15 mg/kg	13 days	18%	1.6 mg/L (≈ 1.21 µM)	
Cc1c2oc3c(C)c(OC(=O)C45CC6CC(CC(C6)C4)C5)cc(C(=O)N[C@@H]4C(=O)N[C@H](C(C)C)C(=O)N5CCC[C@@H]5C(=O)N(C)CC(=O)N(C)[C@@H](C(C)C)C(=O)O[C@@H]4C)c3nc-2c(C(=O)N[C@H]2C(=O)N[C@@H](C(C)C)C(=O)N3CCC[C@H]3C(=O)N(C)CC(=O)N(C)[C@H](C(C)C)C(=O)O[C@H]2C)c(N)c1=O		Not measurable		Not measurable					
CCCCCCCOc1cc(C(=O)N[C@@H]2C(=O)N[C@H](C(C)C)C(=O)N3CCC[C@@H]3C(=O)N(C)CC(=O)N(C)[C@@H](C(C)C)C(=O)O[C@@H]2C)c2nc3c(C(=O)N[C@H]4C(=O)N[C@@H](C(C)C)C(=O)N5CCC[C@H]5C(=O)N(C)CC(=O)N(C)[C@H](C(C)C)C(=O)O[C@H]4C)c(N)c(=O)c(C)c-3oc2c1C	High and variable values	Not measurable	High and variable values	Not measurable					
CCCCCCCCCNc1c(C(=O)N[C@H]2C(=O)N[C@@H](C(C)C)C(=O)N3CCC[C@H]3C(=O)N(C)CC(=O)N(C)[C@H](C(C)C)C(=O)O[C@H]2C)c2nc3c(C(=O)N[C@@H]4C(=O)N[C@H](C(C)C)C(=O)N5CCC[C@@H]5C(=O)N(C)CC(=O)N(C)[C@@H](C(C)C)C(=O)O[C@@H]4C)ccc(C)c3oc-2c(C)c1=O									ED50 (P388 [10]): Not measurable; ED50 (P388 [11]): Not measurable
CCCCCCCCCCCNc1c(C(=O)N[C@H]2C(=O)N[C@@H](C(C)C)C(=O)N3CCC[C@H]3C(=O)N(C)CC(=O)N(C)[C@H](C(C)C)C(=O)O[C@H]2C)c2nc3c(C(=O)N[C@@H]4C(=O)N[C@H](C(C)C)C(=O)N5CCC[C@@H]5C(=O)N(C)CC(=O)N(C)[C@@H](C(C)C)C(=O)O[C@@H]4C)ccc(C)c3oc-2c(C)c1=O									ED50 (P388 [10]): Not measurable; ED50 (P388 [11]): Not measurable
CCCCCCCCCNc1c(C(=O)N[C@@H]2C(=O)N[C@H](C(C)C)C(=O)N3CCC[C@H]3C(=O)N(C)CC(=O)N(C)[C@@H](C(C)C)C(=O)O[C@@H]2C)c2nc3c(C(=O)N[C@@H]4C(=O)N[C@H](C(C)C)C(=O)N5CCC[C@H]5C(=O)N(C)CC(=O)N(C)[C@@H](C(C)C)C(=O)O[C@@H]4C)ccc(C)c3oc-2c(C)c1=O					1.8 mg/kg	10 days		11 mg/L (≈ 7.96 µM)	
CCCCCCOc1cc(C(=O)N[C@@H]2C(=O)N[C@H](C(C)C)C(=O)N3CCC[C@H]3C(=O)N(C)CC(=O)N(C)[C@@H](C(C)C)C(=O)O[C@@H]2C)c2nc3c(C(=O)N[C@@H]4C(=O)N[C@H](C(C)C)C(=O)N5CCC[C@H]5C(=O)N(C)CC(=O)N(C)[C@@H](C(C)C)C(=O)O[C@@H]4C)c(N)c(=O)c(C)c-3oc2c1C					0.9 mg/kg	13 days	24%	2.5 mg/L (≈ 1.84 µM)	
Cc1c2oc3c(C)c(OC(=O)c4ccc5ccccc5c4)cc(C(=O)N[C@@H]4C(=O)N[C@H](C(C)C)C(=O)N5CCC[C@@H]5C(=O)N(C)CC(=O)N(C)[C@@H](C(C)C)C(=O)O[C@@H]4C)c3nc-2c(C(=O)N[C@H]2C(=O)N[C@@H](C(C)C)C(=O)N3CCC[C@H]3C(=O)N(C)CC(=O)N(C)[C@H](C(C)C)C(=O)O[C@H]2C)c(N)c1=O	High and variable values	Not measurable	High and variable values	Not measurable					
Cc1c2oc3c(C)c(OC(=O)c4ccccc4)cc(C(=O)N[C@@H]4C(=O)N[C@H](C(C)C)C(=O)N5CCC[C@@H]5C(=O)N(C)CC(=O)N(C)[C@@H](C(C)C)C(=O)O[C@@H]4C)c3nc-2c(C(=O)N[C@H]2C(=O)N[C@@H](C(C)C)C(=O)N3CCC[C@H]3C(=O)N(C)CC(=O)N(C)[C@H](C(C)C)C(=O)O[C@H]2C)c(N)c1=O	High and variable values	Not measurable	High and variable values	Not measurable					
Cc1c2oc3c(C)c(OCc4ccc(Cl)cc4)cc(C(=O)N[C@@H]4C(=O)N[C@H](C(C)C)C(=O)N5CCC[C@@H]5C(=O)N(C)CC(=O)N(C)[C@@H](C(C)C)C(=O)O[C@@H]4C)c3nc-2c(C(=O)N[C@H]2C(=O)N[C@@H](C(C)C)C(=O)N3CCC[C@H]3C(=O)N(C)CC(=O)N(C)[C@H](C(C)C)C(=O)O[C@H]2C)c(N)c1=O	High and variable values	Not measurable	High and variable values						K app (Calf thymus DNA [13]): 100000 M⁻¹
Cc1c2oc3c(C)ccc(C(=O)N[C@@H]4C(=O)N[C@H](C(C)C)C(=O)N5CCC[C@H]5C(=O)N(C)CC(=O)N(C)[C@@H](C(C)C)C(=O)O[C@@H]4C)c3nc-2c(C(=O)N[C@@H]2C(=O)N[C@H](C(C)C)C(=O)N3CCC[C@H]3C(=O)N(C)CC(=O)N(C)[C@@H](C(C)C)C(=O)O[C@@H]2C)c(NCCCCCN)c1=O					1.8 mg/kg	18 days	64%	0.85 mg/L (≈ 0.634 µM)	EC50 (P388 [8]): 0.46 µM; EC50 (P388 [9]): > 4.6 µM
CCCCCCCCCCCNc1c(C(=O)N[C@@H]2C(=O)N[C@H](C(C)C)C(=O)N3CCC[C@H]3C(=O)N(C)CC(=O)N(C)[C@@H](C(C)C)C(=O)O[C@@H]2C)c2nc3c(C(=O)N[C@@H]4C(=O)N[C@H](C(C)C)C(=O)N5CCC[C@H]5C(=O)N(C)CC(=O)N(C)[C@@H](C(C)C)C(=O)O[C@@H]4C)ccc(C)c3oc-2c(C)c1=O					1.15 mg/kg	10 days		> 15 mg/L	

— ChEMBL document CHEMBL1121923, “N2- and C-7 substituted actinomycin D analogues: synthesis, DNA-binding affinity, and biochemical and biological properties. Structure-activity relationship” (J Med Chem, 1981)
